The results in this text go back to PubChem BioAssay.

Each structure is given as a SMILES string. The source made the active and inactive calls.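 The calls were made as follows, unless noted: active = fluorescence slope after compound addition differing from the mean of all tested samples at 99.7% confidence, mostly higher but some lower; inactive = the rest.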

Assay [1] is described as follows: inhibitors of TNFa-induced NFkB p65 translocation, primary screen, imaging, HUVEC, MLSMR starter and 10KST1 sets (AID 438;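 active = inhibition above 20% together with a positive visual image hit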;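 also: compound added about 3h40 before a 20 min TNFalpha stimulation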;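 as to inhibition: signal is the nuclear over cytoplasmic p65 intensity ratio per well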). To be noted: HUVEC TNFa-induced p65 nuclear translocation; cell count: measured here: nuclei count (cytotoxicity indicator), at 2.08 µM; inhibition: at 2 µM, stronger effect = higher value, 0% TNFa-plus-vehicle, 100% no-TNFa wells.
Assay [2] is described as follows: inhibitors of mutant huntingtin aggregation, primary screen, imaging, exon1htt(103Q)mCFP cells, high-content imaging (AID 483;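 active = visual image review flags a hit and inhibition of aggregation exceeds 20%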;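 also: compound exposure lasted 3 days before fixation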;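 as to nuclei count: percent of the per-plate median nuclei count of sample wells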). Conditions: exon1htt(103Q)mCFP cell line, aggregate imaging, at 2 µM; inhibition of aggregation: stronger effect = higher value; nuclei count: measured here: cell count, toxicity.
A short description of assay [3]: inhibitors of E-selectin induction by TNFa, primary screen, imaging, HUVEC, immunofluorescence, MLSMR starter and 10KST1 sets (AID 487;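 active = visually confirmed hit in the image check and inhibition above 20%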;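 as to inhibition: signal is fraction of cell area covered by stained E-selectin grains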;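 as to nuclei count: 100% = median nuclei count of all wells on the same plate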). To be noted: HUVEC TNFalpha-induced E-selectin immunofluorescence imaging, at 2 µM; inhibition: stronger effect = higher value; nuclei count: measured here: cell number, toxicity.
For assay [4], the target named is Voltage-gated potassium channel subunit beta-2 (Rattus norvegicus) (UniProt P62483). Kind of assay: KvBeta enzyme negative modulators, primary screen, biochemical, NADPH fluorescence (AID 622;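 active = fluorescence slope higher than the sample average by over 3 SD, cut at about -0.22 in these data, passing the limit was not always enough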;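 also: slope of raw intensity against log time taken from 70 to 1610 s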). Conditions: recombinant KvBeta, 4-cyanobenzaldehyde reduction, at 10 µM, stronger effect = higher value.
The target is the same in assay [5]. Kind of assay: KvBeta positive modulators, primary screen, biochemical, NADPH fluorescence (AID 623;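 active = NADPH fluorescence slope more negative than the mean of all samples by about 3 SD, 99.7% confidence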;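 also: fluorescence intensity change per second fitted from 20 to 320 s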). To be noted: Recombinant KvBeta, NADPH fluorescence decrease slope, 10 min; at 10 µM; stronger effect = lower value.
For assay [6], the target named is Muscarinic acetylcholine receptor M4 (Homo sapiens) (UniProt P08173). The experiment in a line: compounds altering M4/GIRK thallium flux, either direction, primary screen, M4 allosteric agonist project, cell-based, HEK293 M4/GIRK, BTC-AM (AID 625).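 Also: thallium influx through GIRK channels coupled to M4 in HEK293 cells with BTC-AM dye.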 Conditions: at 10 µM, actives lie on both sides. The method in brief:
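Material: HEK293 cells with M4 receptor and GIRK channels; Times: cells overnight at 37 °C, BTC-AM loading 1 h, reads 2 min total; Technique: kinetic BTC-AM fluorescence sampled at 1 Hz, 10 s pre-addition baseline; Read-out basis: slope over 15–24 s of trace normalized to starting intensity; Controls: carbachol positive, DMSO negative.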

Assay [7] is described as follows: inhibitors of Sendai virus-induced IRF3 signaling, primary screen, TLR/RLR signaling modifier project, cell-based, Sendai virus stimulus, luciferase, 10K MLSCN set (AID 602276;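 active = inhibition at or above 50% at 10 µM; inactive = inhibition below 50%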;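 also: firefly luciferase from ISG56 promoter only with Renilla not read in this screen; 0% = Sendai virus plus DMSO and 100% = medium plus DMSO without virus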). To be noted: HEK293 RL24 IRF3 luciferase reporter, at 10 µM, stronger effect = higher value. For orientation: Reporter assays use an easily measured gene product as a stand-in for the process of interest.

Assay [8] is described as follows: inhibitors of poly I:C-induced TLR3 signaling, primary screen, cell-based, poly I:C stimulus, luciferase, 10K MLSCN set (AID 602277;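 active = inhibition of the reporter signal at or above 50%; inactive = inhibition below 50%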). To be noted: HEK293-TLR3 RL24 IRF3 luciferase reporter, at 10 µM, stronger effect = higher value.

Chain of Voltage-gated potassium channel subunit beta-2 (Rattus norvegicus) (P62483 whole entry, looked up): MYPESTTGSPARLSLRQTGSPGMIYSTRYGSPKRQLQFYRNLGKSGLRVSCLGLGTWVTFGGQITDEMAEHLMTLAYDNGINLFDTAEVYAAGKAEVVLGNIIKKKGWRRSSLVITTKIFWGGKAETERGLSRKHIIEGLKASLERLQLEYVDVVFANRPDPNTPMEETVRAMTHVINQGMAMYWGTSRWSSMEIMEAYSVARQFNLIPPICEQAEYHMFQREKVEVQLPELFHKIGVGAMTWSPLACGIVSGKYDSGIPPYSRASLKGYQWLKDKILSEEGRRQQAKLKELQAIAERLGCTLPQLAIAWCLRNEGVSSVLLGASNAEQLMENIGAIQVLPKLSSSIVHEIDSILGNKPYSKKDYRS
Chain of Muscarinic acetylcholine receptor M4 (Homo sapiens) (P08173 whole entry, looked up): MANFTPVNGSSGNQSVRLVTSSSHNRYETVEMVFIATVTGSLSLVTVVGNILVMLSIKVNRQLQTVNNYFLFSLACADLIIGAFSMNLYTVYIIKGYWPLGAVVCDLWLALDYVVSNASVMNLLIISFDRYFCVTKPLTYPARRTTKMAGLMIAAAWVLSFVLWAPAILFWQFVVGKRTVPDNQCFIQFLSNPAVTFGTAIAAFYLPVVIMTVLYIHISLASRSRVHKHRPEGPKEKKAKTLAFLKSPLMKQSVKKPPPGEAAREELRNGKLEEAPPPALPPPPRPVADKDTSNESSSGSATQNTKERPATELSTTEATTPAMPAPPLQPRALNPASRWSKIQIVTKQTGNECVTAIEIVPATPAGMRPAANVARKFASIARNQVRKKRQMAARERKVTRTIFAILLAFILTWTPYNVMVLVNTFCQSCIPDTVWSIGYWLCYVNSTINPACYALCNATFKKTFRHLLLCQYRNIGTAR

Take `COc1ccccc1OCc1ccc(C(=O)OCC2CCCO2)o1` (centres undefined): the cell count in assay [1] came to 640. Also, the inhibition (in general, the drop in the measured response relative to a control, in per cent) in assay [1] is -5% (inactive); in assay [3], 0.1% (inactive); in assay [7], -10.8% (inactive); in assay [8] it was -24.7% (inactive). Also, in assay [2], the inhibition of aggregation was -10.7% (inactive). The nuclei count in assay [2] came out at 73.2%; in assay [3], 113%. For the same compound, the values for the fluorescence slope in assay [4] and in assay [6] were -0.503 (inactive) and 0.00535 (inactive), respectively. In addition, the NADPH fluorescence slope in assay [5] was -0.000334 (inactive).
For `CCOC(=O)C(C)On1c(SC(C)C(=O)OCC)nc2ccccc2c1=O` (centres undefined), the cell count in assay [1] was 808. The inhibition in assay [1] was -3.9% (inactive); in assay [3], -57.6% (inactive); in assay [7], 20% (inactive); in assay [8], 20% (inactive). Also, the inhibition of aggregation in assay [2] was 10.3% (inactive). For the same compound, the nuclei count was determined as 103% in assay [2] and 107% in assay [3]. Further, the fluorescence slope in assay [4] was -0.582 (inactive); in assay [6], 0.0065 (inactive). Further, the NADPH fluorescence slope in assay [5] was -5.7e-05 (inactive).
With `O=C(/C=N/O)Nc1cccnc1`, the cell count in assay [1] was 351. For the same compound, the inhibition in assay [1] is -10.2% (inactive); in assay [3], 57.2% (inactive); in assay [7], 21.9% (inactive); in assay [8], 26.5% (inactive). Also, the inhibition of aggregation in assay [2] is 17.5% (inactive). Further, the nuclei count in assay [2] is 86%; in assay [3], 98.5%. The fluorescence slope in assay [4] was -0.552 (inactive); in assay [6] it was 0.00502 (inactive). The NADPH fluorescence slope in assay [5] is -2.2e-05 (inactive).
Take `CCSc1nc(-c2ccc(OC)cc2)ccc1C#N`: the cell count in assay [1] was found to be 380. The inhibition in assay [1] is 1.5% (inactive); in assay [3], -44.4% (inactive); in assay [7] it was 9.36% (inactive); in assay [8] it was 7.27% (inactive). Also, the inhibition of aggregation in assay [2] is -5.1% (inactive). In addition, the nuclei count in assay [2] is 72.9%; in assay [3], 101%. The fluorescence slope was -0.551 (inactive) in assay [4] and 0.00795 (inactive) in assay [6]. The NADPH fluorescence slope in assay [5] is -1.9e-05 (inactive).
On to `CCOc1ccccc1CN1C(=O)c2ccccc2C1C(=O)NCC1CCCO1` (centres undefined), for which the cell count in assay [1] worked out at 350. In addition, the inhibition in assay [1] was 7.9% (inactive); in assay [3], -214% (inactive); in assay [7] it was 7.6% (inactive); in assay [8], 5.52% (inactive). Besides, the inhibition of aggregation in assay [2] is 6.8% (inactive). For the same compound, the nuclei count in assay [2] was 107%; in assay [3] it was 114%. Besides, the fluorescence slope in assay [4] was -0.585 (inactive); in assay [6] it was 0.00509 (inactive). For the same compound, the NADPH fluorescence slope in assay [5] is 2.5e-05 (inactive).
Take `COc1cccc2cc(C(=O)N3CCN(C45CC6CC(CC(C6)C4)C5)CC3)c(=O)oc12`: in assay [1], the cell count is 213. Moreover, the inhibition in assay [1] is 9.1% (inactive); in assay [3] it was 43.8% (inactive); in assay [7], 5.81% (inactive); in assay [8] it was 21.6% (inactive). Moreover, the inhibition of aggregation in assay [2] was 17.3% (inactive). Besides, the nuclei count stood at 71.5% in assay [2] and 85.2% in assay [3]. In addition, the fluorescence slope was -0.443 (inactive) in assay [4] and 0.00456 (inactive) in assay [6]. Moreover, the NADPH fluorescence slope in assay [5] was 2.5e-05 (inactive).
Consider `COc1cc(C2C(C#N)=C(N)OC3=C2C(=O)CCC3)ccc1OC(=O)N1CCOCC1` (centres undefined), for which the cell count in assay [1] turned out to be 503. Also, the inhibition in assay [1] was -34.2% (inactive); in assay [3] it was -20.8% (inactive); in assay [7], 8.74% (inactive); in assay [8], 6.55% (inactive). The inhibition of aggregation in assay [2] is -16.1% (inactive). Also, the results for the nuclei count in assay [2] and in assay [3] were 93.7% and 101%, respectively. For the same compound, the fluorescence slope in assay [4] is -0.37 (inactive); in assay [6], 0.00858 (inactive). For the same compound, the NADPH fluorescence slope in assay [5] is -7.7e-05 (inactive).
On to `O=c1[nH]c2c(s1)C(c1ccco1)C1C3CCC(C3)C1S2` (centres undefined), for which the cell count in assay [1] came out at 220. Further, the inhibition was 9.2% (inactive) in assay [1], -32.2% (inactive) in assay [3], 12.1% (inactive) in assay [7] and 26.3% (inactive) in assay [8]. Further, the inhibition of aggregation in assay [2] is 12.3% (inactive). For the same compound, the results for the nuclei count in assay [2] and in assay [3] were 89.5% and 108%, respectively. The fluorescence slope in assay [4] was -0.574 (inactive); in assay [6], 0.00506 (inactive). In assay [5], the NADPH fluorescence slope is -4.2e-05 (inactive).
As to `O=C(NCC1COCCO1)C1CCN(S(=O)(=O)c2ccccc2)CC1` (centres undefined), in assay [1], the cell count is 621. In addition, the inhibition in assay [1] is -9.6% (inactive); in assay [3], -28.6% (inactive); in assay [7], 12% (inactive); in assay [8], 0.992% (inactive). In addition, the inhibition of aggregation in assay [2] was -7.6% (inactive). Also, the nuclei count in assay [2] is 111%; in assay [3], 112%. For the same compound, the fluorescence slope in assay [4] is -0.557 (inactive); in assay [6] it was 0.0061 (inactive). Also, the NADPH fluorescence slope in assay [5] was 3.3e-05 (inactive).
As for `COc1cc(C(=O)N2c3ccccc3CC2C)cc(OC)c1OC` (centres undefined), the cell count in assay [1] came to 348. The inhibition in assay [1] is 4.3% (inactive); in assay [3], -13.9% (inactive); in assay [7], 17.5% (inactive); in assay [8], 33.5% (inactive). Also, in assay [2], the inhibition of aggregation is -6.3% (inactive). Further, the nuclei count in assay [2] is 89%; in assay [3], 113%. Also, the fluorescence slope in assay [4] is -0.296 (inactive); in assay [6], 0.0071 (inactive). Besides, the NADPH fluorescence slope in assay [5] was -2.6e-05 (inactive).
As for `CC1CCN(S(=O)(=O)c2ccc(S(=O)(=O)NCC(=O)C(C)(C)C)cc2)CC1`, in assay [1], the cell count amounted to 528. Further, the inhibition was -14.7% (inactive) in assay [1], -189% (inactive) in assay [3], 0.588% (inactive) in assay [7] and 9.79% (inactive) in assay [8]. Besides, the inhibition of aggregation in assay [2] was -10.2% (inactive). The nuclei count in assay [2] is 113%; in assay [3], 166%. The fluorescence slope in assay [4] is -0.571 (inactive); in assay [6] it was 0.00717 (inactive). Also, in assay [5], the NADPH fluorescence slope was -7.1e-05 (inactive).
For the compound `CSc1nnc(-c2cnccn2)n1C`, in assay [1], the cell count came to 679. Also, the inhibition in assay [1] was -15.7% (inactive); in assay [3] it was -73.6% (inactive); in assay [7], 22.1% (inactive); in assay [8], 25.7% (inactive). Also, the inhibition of aggregation in assay [2] was -6.5% (inactive). The figures for the nuclei count in assay [2] and in assay [3] were 121% and 109%, respectively. Also, the figures for the fluorescence slope in assay [4] and in assay [6] were -0.603 (inactive) and 0.00641 (inactive), respectively. In addition, in assay [5], the NADPH fluorescence slope was -3.8e-06 (inactive).
For the compound `CC(=O)C1=C(O)C(=O)N(Cc2ccco2)C1c1ccc2c(c1)OCO2` (centres undefined), in assay [1], the cell count was 403. Besides, the inhibition is 10.9% (inactive) in assay [1], 7.1% (inactive) in assay [3], 0.0775% (inactive) in assay [7] and 11.9% (inactive) in assay [8]. Further, the inhibition of aggregation in assay [2] is 1.6% (inactive). In addition, the nuclei count was found to be 104% in assay [2] and 116% in assay [3]. Moreover, the figures for the fluorescence slope in assay [4] and in assay [6] were -0.513 (inactive) and 0.00429 (inactive), respectively. Further, the NADPH fluorescence slope in assay [5] is -2.5e-05 (inactive).
Turning to `CCCc1[nH]nc2c1C(c1cccc(OC(=O)c3ccco3)c1)C(C#N)=C(N)O2` (centres undefined), the cell count in assay [1] came out at 687. Further, the inhibition in assay [1] is -27.1% (inactive); in assay [3] it was 35.2% (inactive); in assay [7] it was 9.57% (inactive); in assay [8], 18% (inactive). The inhibition of aggregation in assay [2] was -11.9% (inactive). Further, the nuclei count worked out at 105% in assay [2] and 96.7% in assay [3]. Besides, the fluorescence slope was -0.471 (inactive) in assay [4] and 0.00951 (inactive) in assay [6]. Moreover, the NADPH fluorescence slope in assay [5] is -8.2e-06 (inactive).
